Results published in ChEMBL document CHEMBL2062435, “Synthesis and in vitro antibacterial activity of gemifloxacin derivatives containing a substituted benzyloxime moiety” (2012).

Columns and labels:
Assay type in all cases: functional
[1] = tested on: Escherichia coli; test: Antimicrobial activity against Escherichia coli 10-1 after 18-24 hrs by two-fold serial dilution method
Procedure, shortened: (§1)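 Agar-medium twofold serial dilution against Gram-positive and Gram-negative strains; MIC taken as the lowest compound concentration giving complete inhibition of bacterial growth after incubation at 35 °C for 18-24 h.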

[2] = tested on: Escherichia coli; test: Antimicrobial activity against Escherichia coli 10-3 after 18-24 hrs by two-fold serial dilution method; procedure, shortened: as §1
[3] = tested on: Staphylococcus epidermidis; test: Antimicrobial activity against extended spectrum beta-lactamases-producing methicillin-resistant Staphylococcus epidermidis 10-13 after 18-24 hrs by two-fold serial dilution method
Procedure, shortened: (§2)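 Agar twofold serial dilution MIC against clinical isolates. MIC was taken as the lowest concentration giving complete inhibition of bacterial growth after incubation at 35 °C for 18-24 h.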

[4] = tested on: Staphylococcus epidermidis; test: Antimicrobial activity against extended spectrum beta-lactamases-producing methicillin-sensitive Staphylococcus epidermidis 10-15 after 18-24 hrs by two-fold serial dilution method; procedure, shortened: as §1
[5] = tested on: Klebsiella pneumoniae; test: Antimicrobial activity against Klebsiella pneumoniae 10-4 after 18-24 hrs by two-fold serial dilution method; procedure, shortened: as §1
[6] = tested on: Streptococcus pneumoniae; test: Antimicrobial activity against extended spectrum beta-lactamases-producing Streptococcus pneumoniae 10-1 after 18-24 hrs by two-fold serial dilution method; procedure, shortened: as §1
[7] = tested on: Enterococcus faecium; test: Antimicrobial activity against Enterococcus faecium 10-9 after 18-24 hrs by two-fold serial dilution method; procedure, shortened: as §1
[8] = tested on: Klebsiella pneumoniae; test: Antimicrobial activity against Klebsiella pneumoniae 10-3 after 18-24 hrs by two-fold serial dilution method; procedure, shortened: as §1
[9] = tested on: Escherichia coli; test: Antimicrobial activity against extended spectrum beta-lactamases-producing Escherichia coli 10-3 after 18-24 hrs by two-fold serial dilution method; procedure, shortened: as §1
[10] = tested on: Escherichia coli; test: Antimicrobial activity against extended spectrum beta-lactamases-producing Escherichia coli 10-4 after 18-24 hrs by two-fold serial dilution method; procedure, shortened: as §1
[11] = tested on: Staphylococcus aureus; test: Antimicrobial activity against extended spectrum beta-lactamases-producing methicillin-resistant Staphylococcus aureus 10-11 after 18-24 hrs by two-fold serial dilution method; procedure, shortened: as §2
[12] = tested on: Escherichia coli; test: Antimicrobial activity against Escherichia coli ATCC 25922 after 18-24 hrs by two-fold serial dilution method; procedure, shortened: as §1
[13] = tested on: Klebsiella pneumoniae; test: Antimicrobial activity against extended spectrum beta-lactamases-producing Klebsiella pneumoniae 10-1 after 18-24 hrs by two-fold serial dilution method; procedure, shortened: as §1
[14] = tested on: Klebsiella pneumoniae; test: Antimicrobial activity against extended spectrum beta-lactamases-producing Klebsiella pneumoniae 10-3 after 18-24 hrs by two-fold serial dilution method; procedure, shortened: as §1
[15] = tested on: Pseudomonas aeruginosa; test: Antimicrobial activity against extended spectrum beta-lactamases-producing Pseudomonas aeruginosa 10-5 after 18-24 hrs by two-fold serial dilution method; procedure, shortened: as §1
[16] = tested on: Staphylococcus aureus; test: Antimicrobial activity against extended spectrum beta-lactamases-producing methicillin-sensitive Staphylococcus aureus 10-13 after 18-24 hrs by two-fold serial dilution method; procedure, shortened: as §1
[17] = tested on: Pseudomonas aeruginosa; test: Antimicrobial activity against Pseudomonas aeruginosa 10-12 after 18-24 hrs by two-fold serial dilution method; procedure, shortened: as §1
[18] = tested on: Enterococcus faecalis; test: Antimicrobial activity against Enterococcus faecalis 10-7 after 18-24 hrs by two-fold serial dilution method; procedure, shortened: as §1
[19] = tested on: Escherichia coli; test: Antimicrobial activity against Escherichia coli 10-2 after 18-24 hrs by two-fold serial dilution method; procedure, shortened: as §1
[20] = tested on: Enterococcus faecium; test: Antimicrobial activity against Enterococcus faecium 10-5 after 18-24 hrs by two-fold serial dilution method; procedure, shortened: as §1
[21] = tested on: Klebsiella pneumoniae; test: Antimicrobial activity against extended spectrum beta-lactamases-producing Klebsiella pneumoniae 10-2 after 18-24 hrs by two-fold serial dilution method; procedure, shortened: as §1
[22] = tested on: Enterococcus faecalis; test: Antimicrobial activity against Enterococcus faecalis 10-5 after 18-24 hrs by two-fold serial dilution method; procedure, shortened: as §1
[23] = tested on: Staphylococcus aureus; test: Antimicrobial activity against Staphylococcus aureus ATCC […] after 18-24 hrs by two-fold serial dilution method; procedure, shortened: as §1
[24] = tested on: Staphylococcus aureus; test: Antimicrobial activity against extended spectrum beta-lactamases-producing methicillin-resistant Staphylococcus aureus 10-15 after 18-24 hrs by two-fold serial dilution method; procedure, shortened: as §2
[25] = tested on: Pseudomonas aeruginosa; test: Antimicrobial activity against extended spectrum beta-lactamases-producing Pseudomonas aeruginosa 10-18 after 18-24 hrs by two-fold serial dilution method; procedure, shortened: as §1
[26] = tested on: Pseudomonas aeruginosa; test: Antimicrobial activity against extended spectrum beta-lactamases-producing Pseudomonas aeruginosa 10-9 after 18-24 hrs by two-fold serial dilution method; procedure, shortened: as §1
[27] = tested on: Staphylococcus epidermidis; test: Antimicrobial activity against extended spectrum beta-lactamases-producing methicillin-sensitive Staphylococcus epidermidis 10-11 after 18-24 hrs by two-fold serial dilution method; procedure, shortened: as §1
[28] = tested on: Enterococcus faecalis; test: Antimicrobial activity against Enterococcus faecalis 10-6 after 18-24 hrs by two-fold serial dilution method; procedure, shortened: as §1
[29] = tested on: Pseudomonas aeruginosa; test: Antimicrobial activity against extended spectrum beta-lactamases-producing Pseudomonas aeruginosa 10-20 after 18-24 hrs by two-fold serial dilution method; procedure, shortened: as §1
[30] = tested on: Staphylococcus epidermidis; test: Antimicrobial activity against extended spectrum beta-lactamases-producing methicillin-sensitive Staphylococcus epidermidis 10-13 after 18-24 hrs by two-fold serial dilution method; procedure, shortened: as §1
[31] = tested on: Escherichia coli; test: Antimicrobial activity against extended spectrum beta-lactamases-producing Escherichia coli 10-2 after 18-24 hrs by two-fold serial dilution method; procedure, shortened: as §1
[32] = tested on: Streptococcus pneumoniae; test: Antimicrobial activity against extended spectrum beta-lactamases-producing Streptococcus pneumoniae 10-4 after 18-24 hrs by two-fold serial dilution method; procedure, shortened: as §1
[33] = tested on: Klebsiella pneumoniae; test: Antimicrobial activity against Klebsiella pneumoniae 10-2 after 18-24 hrs by two-fold serial dilution method; procedure, shortened: as §1
[34] = tested on: Staphylococcus epidermidis; test: Antimicrobial activity against extended spectrum beta-lactamases-producing methicillin-resistant Staphylococcus epidermidis 10-10 after 18-24 hrs by two-fold serial dilution method; procedure, shortened: as §2
[35] = tested on: Staphylococcus aureus; test: Antimicrobial activity against extended spectrum beta-lactamases-producing methicillin-sensitive Staphylococcus aureus 10-14 after 18-24 hrs by two-fold serial dilution method; procedure, shortened: as §1
[36] = tested on: Pseudomonas aeruginosa; test: Antimicrobial activity against extended spectrum beta-lactamases-producing Pseudomonas aeruginosa 10-15 after 18-24 hrs by two-fold serial dilution method; procedure, shortened: as §1

CS(=O)(=O)O.NCC1CN(c2nc3c(cc2F)c(=O)c(C(=O)O)cn3C2CC2)C/C1=N\OCc1ccc(OCc2ccccc2)cc1 (racemic)
MIC [1]: 0.03 µg/mL
MIC [2]: 0.125 µg/mL
MIC [3]: 4 µg/mL
MIC [4]: 4 µg/mL
MIC [5]: > 128 µg/mL
MIC [6]: 2 µg/mL
MIC [7]: 32 µg/mL
MIC [8]: 2 µg/mL
MIC [9]: > 128 µg/mL
MIC [10]: 0.06 µg/mL
MIC [11]: 4 µg/mL
MIC [12]: 4 µg/mL
MIC [13]: > 128 µg/mL
MIC [14]: 8 µg/mL
MIC [15]: 16 µg/mL
MIC [16]: 1 µg/mL
MIC [17]: 16 µg/mL
MIC [18]: 16 µg/mL
MIC [19]: 0.25 µg/mL
MIC [20]: 32 µg/mL
MIC [21]: > 128 µg/mL
MIC [22]: 8 µg/mL
MIC [23]: 2 µg/mL
MIC [24]: 8 µg/mL
MIC [25]: 2 µg/mL
MIC [26]: 2 µg/mL
MIC [27]: 1 µg/mL
MIC [28]: 32 µg/mL
MIC [29]: 16 µg/mL
MIC [30]: 16 µg/mL
MIC [31]: > 128 µg/mL
MIC [32]: 8 µg/mL
MIC [33]: 16 µg/mL
MIC [34]: 4 µg/mL
MIC [35]: 1 µg/mL
MIC [36]: 8 µg/mL

COc1ccc(CO/N=C2\CN(c3nc4c(cc3F)c(=O)c(C(=O)O)cn4C3CC3)CC2CN)c(OC)c1.CS(=O)(=O)O (racemic)
MIC [1]: > 128 µg/mL
MIC [2]: 16 µg/mL
MIC [3]: 0.5 µg/mL
MIC [4]: 4 µg/mL
MIC [5]: > 128 µg/mL
MIC [6]: 1 µg/mL
MIC [7]: 8 µg/mL
MIC [8]: 8 µg/mL
MIC [9]: 32 µg/mL
MIC [10]: 0.25 µg/mL
MIC [11]: 1 µg/mL
MIC [12]: 0.125 µg/mL
MIC [13]: > 128 µg/mL
MIC [14]: > 128 µg/mL
MIC [15]: 4 µg/mL
MIC [16]: 1 µg/mL
MIC [17]: 0.06 µg/mL
MIC [18]: 2 µg/mL
MIC [19]: 8 µg/mL
MIC [20]: 8 µg/mL
MIC [21]: > 128 µg/mL
MIC [22]: 0.5 µg/mL
MIC [23]: 0.06 µg/mL
MIC [24]: 0.25 µg/mL
MIC [25]: 16 µg/mL
MIC [26]: 8 µg/mL
MIC [27]: 4 µg/mL
MIC [28]: 4 µg/mL
MIC [29]: 0.25 µg/mL
MIC [30]: 1 µg/mL
MIC [31]: > 128 µg/mL
MIC [32]: 4 µg/mL
MIC [33]: > 128 µg/mL
MIC [34]: 2 µg/mL
MIC [35]: 0.06 µg/mL
MIC [36]: 8 µg/mL
